The target of data set [1] is T1, Extracellular calcium-sensing receptor (Homo sapiens, UniProt P41180).
T1 sequence (P41180 whole entry): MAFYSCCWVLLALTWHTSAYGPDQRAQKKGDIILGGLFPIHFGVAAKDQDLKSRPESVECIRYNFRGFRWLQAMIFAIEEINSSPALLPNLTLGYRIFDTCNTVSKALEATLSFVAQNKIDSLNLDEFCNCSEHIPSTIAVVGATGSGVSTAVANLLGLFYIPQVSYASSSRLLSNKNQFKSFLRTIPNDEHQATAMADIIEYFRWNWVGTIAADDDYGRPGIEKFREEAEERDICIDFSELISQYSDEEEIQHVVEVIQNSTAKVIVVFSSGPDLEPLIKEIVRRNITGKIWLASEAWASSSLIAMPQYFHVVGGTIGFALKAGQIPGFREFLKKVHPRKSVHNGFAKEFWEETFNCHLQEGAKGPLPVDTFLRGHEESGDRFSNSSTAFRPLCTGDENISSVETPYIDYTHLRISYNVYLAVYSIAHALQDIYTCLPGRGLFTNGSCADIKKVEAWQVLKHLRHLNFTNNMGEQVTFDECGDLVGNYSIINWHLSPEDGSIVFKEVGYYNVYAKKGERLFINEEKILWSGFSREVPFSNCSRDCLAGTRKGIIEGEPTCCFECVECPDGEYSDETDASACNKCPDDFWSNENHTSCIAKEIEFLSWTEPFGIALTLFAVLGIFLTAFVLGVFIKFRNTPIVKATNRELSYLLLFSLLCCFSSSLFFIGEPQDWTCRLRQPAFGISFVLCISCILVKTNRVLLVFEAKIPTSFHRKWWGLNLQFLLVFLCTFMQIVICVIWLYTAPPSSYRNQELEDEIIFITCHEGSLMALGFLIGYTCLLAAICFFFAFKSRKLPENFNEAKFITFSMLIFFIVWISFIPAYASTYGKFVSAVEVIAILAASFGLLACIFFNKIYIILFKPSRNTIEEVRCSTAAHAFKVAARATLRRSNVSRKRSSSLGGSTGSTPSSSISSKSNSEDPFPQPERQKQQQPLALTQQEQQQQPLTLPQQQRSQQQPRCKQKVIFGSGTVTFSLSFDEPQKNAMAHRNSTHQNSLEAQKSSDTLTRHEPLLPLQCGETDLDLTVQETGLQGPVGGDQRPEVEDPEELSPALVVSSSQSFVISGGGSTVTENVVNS
The experiment in a line: Antagonist activity at human CaSR expressed in rat PC12 cells transfected with zif promoter/luciferase by reporter gene assay. The class given is functional, cell-based, PC-12. An outline of the steps:
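Human CaSR antagonism measured by luciferase reporter gene assay in PC12h cells transfected with zif promoter/luciferase and hCaSR plasmids. IC50 values are means of two or more experiments.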
(In general: Reporter assays use an easily measured gene product as a stand-in for the process of interest.)

Data set [2] has as its system Rattus norvegicus. The experiment in a line: Increase of serum PTH (1-34) level in Sprague-Dawley rat at 100 mg/kg, po after 30 and 60 mins by ELISA relative to NPS 2143. The class given is functional. An outline of the steps:
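Sprague–Dawley rats (n = 5) were dosed orally at 100 mg/kg. Serum PTH 1–34 rise over basal at 30 and 60 min was measured by rat PTH 1–34 ELISA. The rise was scored against a reference calcilytic given at 100 mg/kg po: ++ >80%, + 50–80%, N.E. <50% of the reference increase.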
On the technique in general: In an ELISA, binding on a coated surface is turned into a signal by an enzyme label.

Data set [3] concerns Rattus norvegicus. The experiment in a line: Increase of serum PTH (1-34) level in Sprague-Dawley rat at 100 mg/kg, po after 30 and 60 mins by ELISA. The class given is functional. An outline of the steps: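 Sprague–Dawley rats (n = 5) were dosed orally at 100 mg/kg. Endogenous PTH 1–34 was measured by rat PTH 1–34 ELISA. The value is the increase over basal level at 30 min and 60 min after dosing.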

The nature of data set [4]: Cmax in rat at 10 mg/kg, po. The class given is ADME, organism-based. Details: dose 10 mg/kg, route oral. Conditions: in vivo.
Data set [5] can be described thus: Tmax in rat at 10 mg/kg, po. The class given is ADME, organism-based. Details: dose 10 mg/kg, route oral. The following applies: in vivo.
Data set [6] is described as follows: Half life in rat at 10 mg/kg, po. The class given is ADME, organism-based. The arrangement: dose 10 mg/kg, route oral. Conditions: in vivo.
Data set [7] is described as follows: Bioavailability in rat at 10 mg/kg, po. The class given is ADME, organism-based. Conditions: in vivo.
The target in another data set is Cytochrome P450 2D6 (Homo sapiens, UniProt P10635). In words: Inhibition of CYP2D6. The class given is ADME.
Data set [8] relates to Rattus norvegicus. In words: Increase of plasma PTH (1-84) level in Sprague-Dawley rat at 10 mg/kg, po after 2 hrs by ELISA.
Data set [9] relates to Rattus norvegicus. In words: Increase of plasma PTH (1-84) level in Sprague-Dawley rat at 10 mg/kg, po after 30 mins by ELISA.

Data on 35 molecules can be found in ChEMBL document CHEMBL1155547, “New aminopropandiol derivatives as orally available and short-acting calcium-sensing receptor antagonists” (Bioorg Med Chem Lett, 2010).

Calls of active or inactive are those of the source. The rule behind the calls is not given here.

Sequence of Cytochrome P450 2D6 (P10635 whole entry): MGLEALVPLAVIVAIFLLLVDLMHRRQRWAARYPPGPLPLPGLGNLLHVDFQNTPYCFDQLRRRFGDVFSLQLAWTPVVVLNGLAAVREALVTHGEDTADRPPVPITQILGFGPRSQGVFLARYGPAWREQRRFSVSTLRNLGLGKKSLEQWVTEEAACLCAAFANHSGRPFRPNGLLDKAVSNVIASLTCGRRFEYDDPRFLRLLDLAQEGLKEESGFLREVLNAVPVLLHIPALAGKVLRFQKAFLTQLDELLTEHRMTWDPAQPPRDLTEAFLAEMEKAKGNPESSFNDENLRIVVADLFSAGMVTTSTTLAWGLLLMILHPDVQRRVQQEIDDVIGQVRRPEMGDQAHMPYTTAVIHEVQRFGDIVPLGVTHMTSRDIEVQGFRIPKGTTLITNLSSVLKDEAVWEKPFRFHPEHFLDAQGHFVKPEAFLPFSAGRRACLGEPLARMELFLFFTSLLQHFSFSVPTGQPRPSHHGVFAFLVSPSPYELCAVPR

As a reminder, the IC50 is the concentration needed to halve the response being measured. In the case of `Cc1ccccc1[C@@H](OC[C@@H](O)CNC(C)(C)Cc1ccc2ccccc2c1)C1CC1`, in [1], the IC50 amounted to 0.76 µM.

`CC(C)C(OC[C@H](O)CNC(C)(C)Cc1ccc2ccccc2c1)c1ccccc1` (some centres not stated): in data set [1], the IC50 worked out at 0.2 µM.

On to `CCCCC(OC[C@H](O)CNC(C)(C)Cc1ccc2ccccc2c1)c1ccccc1` (some centres not stated), for which the concentration for half-maximal inhibition (IC50) in data set [1] came to 0.17 µM.

Turning to `Cc1ccccc1C(C)OC[C@H](O)CNC(C)(C)Cc1ccc2ccccc2c1` (some centres not stated), in [1], the IC50 worked out at 0.2 µM. Besides, the Activity in the data set with Rattus norvegicus [2] was over 80%.

As for `CC(C)(Cc1ccc2ccccc2c1)NC[C@@H](O)COC(c1ccccc1)C1CCCCC1` (some centres not stated), in data set [1], the IC50 was determined as 0.61 µM.

Molecule `CC(C)(Cc1ccc2ccccc2c1)NC[C@@H](O)COc1cccc(Cl)c1C#N` came in with an Activity with Rattus norvegicus [3] of 10 pg/mL. Besides, in data set [1], the IC50 was determined as 0.026 µM.

Regarding `CC(C)(Cc1ccc2ccccc2c1)NC[C@@H](O)COC(=O)c1ccccc1`, in data set [1], the IC50 is over 30 µM.

With `Cc1ccc(C(C)OC[C@H](O)CNC(C)(C)Cc2ccc3ccccc3c2)cc1` (some centres not stated), the IC50 in data set [1] was 0.14 µM. The molecule also came in with an Activity in the data set with Rattus norvegicus [2] of under 50%.

In the data set on Rattus norvegicus [2], `COc1ccccc1C(OC[C@H](O)CNC(C)(C)Cc1ccc2ccccc2c1)C1CC1` (some centres not stated) gave an Activity of over 80%.

Consider `Cc1cccc(C(C)OC[C@H](O)CNC(C)(C)Cc2ccc3ccccc3c2)c1` (some centres not stated), for which, in data set [1], the IC50 was found to be 0.17 µM. This molecule also yielded an Activity in the data set with Rattus norvegicus [2] of 50%.

`CC(C)(Cc1ccc2ccccc2c1)NC[C@@H](O)COC(c1ccccc1)C1CCCC1` (some centres not stated): the IC50 in data set [1] came to 0.2 µM.

As to `CC(C)(Cc1ccc2ccccc2c1)NC[C@@H](O)COC(c1ccccc1)c1ccccc1`, the IC50 in data set [1] was determined as 0.73 µM.

Turning to `CC(C)(Cc1ccc2ccccc2c1)NC[C@@H](O)COC(c1ccccc1)C1CCC1` (some centres not stated), in data set [1], the IC50 was found to be 0.074 µM.

For the molecule `CC(Cc1ccccc1)OC[C@H](O)CNC(C)(C)Cc1ccc2ccccc2c1` (some centres not stated), the IC50 in [1] was 0.44 µM.

For `CC(OC[C@H](O)CNC(C)(C)Cc1ccc2ccccc2c1)c1ccccc1C#N` (some centres not stated), the IC50 in data set [1] was 0.16 µM. The Activity in the data set with Rattus norvegicus [2] is 50%.

Turning to `Cc1ccccc1[C@@H](OC[C@H](O)CNC(C)(C)Cc1ccc2ccccc2c1)C1CC1`, in data set [1], the IC50 turned out to be 0.083 µM.

As for `Cc1ccccc1C(OC[C@H](O)CNC(C)(C)Cc1ccc2ccccc2c1)C1CC1` (some centres not stated), the IC50 in data set [1] stood at 0.037 µM. This molecule also showed an Activity in the data set with Rattus norvegicus [2] of over 80%.

For `CC(C)(Cc1ccc2ccccc2c1)NC[C@@H](O)COC(c1ccccc1)C(C)(C)C` (some centres not stated), the IC50 in [1] is 0.57 µM.

For `CC(OC[C@H](O)CNC(C)(C)Cc1ccc2ccccc2c1)c1ccccc1Cl` (some centres not stated), the IC50 in [1] came to 0.14 µM. The molecule also displayed an Activity with Rattus norvegicus [2] of under 50%.

For `CC(OC[C@H](O)CNC(C)(C)Cc1ccc2ccccc2c1)c1ccccc1` (some centres not stated), the IC50 in [1] came to 0.22 µM.

Turning to `CC(OC[C@H](O)CNC(C)(C)Cc1ccc2ccccc2c1)c1ccc2ccccc2c1` (some centres not stated), in data set [1], the IC50 is 0.55 µM.

Turning to `CC(C)(Cc1ccc2ccccc2c1)NC[C@@H](O)COC(c1ccccc1)C1CC1` (some centres not stated), the IC50 in data set [1] is 0.07 µM.

With `CCC(OC[C@H](O)CNC(C)(C)Cc1ccc2ccccc2c1)c1ccccc1` (some centres not stated), the 50% inhibitory concentration (IC50) in [1] turned out to be 0.092 µM.

What is called Cmax is the highest concentration seen after dosing. For orientation: Tmax means the time at which the peak concentration occurs. For orientation: half-life means the time in which the quantity being followed falls by half. A high value points to slow decline. The bioavailability is dose-corrected exposure relative to a reference, in per cent. Consider `Cc1ccccc1[C@H](OC[C@H](O)CNC(C)(C)Cc1ccc2ccccc2c1)C1CC1`, for which the IC50 in [1] worked out at 0.023 µM; at Cytochrome P450 2D6, 0.5 µM. Besides, the highest level in data set [4] (Cmax) was 300 nM. For the same molecule, in [5], the Tmax was 1 h. In data set [6], this molecule gave a half-life of 2 h. In [7], this molecule registered a bioavailability of 13%. For the same molecule, in the data set on Rattus norvegicus [8], the result was inactive. Also, in the data set with Rattus norvegicus [9], the result was Active.

As to `Cc1ccccc1[C@H](OC[C@@H](O)CNC(C)(C)Cc1ccc2ccccc2c1)C1CC1`, the IC50 in data set [1] amounted to 0.31 µM.

As for `CCCC(OC[C@H](O)CNC(C)(C)Cc1ccc2ccccc2c1)c1ccccc1` (some centres not stated), the IC50 in data set [1] turned out to be 0.15 µM.

Consider `CC(OC[C@H](O)CNC(C)(C)Cc1ccc2ccccc2c1)c1ccccc1[N+](=O)[O-]` (some centres not stated), for which, in data set [1], the IC50 was found to be 0.54 µM. This molecule came in with an Activity in the data set with Rattus norvegicus [2] of under 50%.

As to `COc1ccccc1C(C)OC[C@H](O)CNC(C)(C)Cc1ccc2ccccc2c1` (some centres not stated), the IC50 in [1] stood at 0.12 µM. The Activity in the data set with Rattus norvegicus [2] was over 80%.

For the molecule `CC(OC[C@H](O)CNC(C)(C)Cc1ccc2ccccc2c1)c1cccc(Cl)c1` (some centres not stated), in [1], the IC50 came out at 0.22 µM. The same molecule showed an Activity with Rattus norvegicus [2] of under 50%.

As for `C=CC(OC[C@H](O)CNC(C)(C)Cc1ccc2ccccc2c1)c1ccccc1` (some centres not stated), the IC50 in data set [1] came to 0.21 µM.

As to `CC(CCOC[C@H](O)CNC(C)(C)Cc1ccc2ccccc2c1)c1ccccc1` (some centres not stated), the IC50 in data set [1] stood at 0.3 µM.

Turning to `CC(C)(Cc1ccc2ccccc2c1)NC[C@@H](O)COC(C)(C)c1ccccc1`, the half-maximal inhibitory concentration (IC50) in [1] amounted to 2.24 µM.

For `CC(COC[C@H](O)CNC(C)(C)Cc1ccc2ccccc2c1)c1ccccc1` (some centres not stated), the half-inhibitory concentration (IC50) in data set [1] amounted to 0.81 µM.

Take `CC(OC[C@H](O)CNC(C)(C)Cc1ccc2ccccc2c1)c1ccccn1` (some centres not stated): the IC50 in data set [1] turned out to be 0.42 µM.

On to `CC(OC[C@H](O)CNC(C)(C)Cc1ccc2ccccc2c1)c1cccc2ccccc12` (some centres not stated), for which, in data set [1], the IC50 worked out at 0.36 µM.
